Our source for the EC50, CC50 and selectivity ratio values is ChEMBL document CHEMBL5346868 (Eur J Med Chem, 2023).

One may read the EC50 as the concentration giving half of the maximal effect. For orientation: CC50 means the concentration at which the toxic effect on the cells reaches its halfway point.

A value given as a limit tells only on which side of the number the result lay.

One series deals with SARS-CoV-2. Nature of the series: Antiviral activity against SARS-CoV-2 BetaCoV/Belgium/GHB-03021/2020 infected in african green monkey Vero cells assessed as decline in virus induced cytopathogenicity measured after 4 days by argon laser scanning microscopic analysis. Format: functional, organism-based. The settings on record: Severe acute respiratory syndrome coronavirus 2, BetaCoV/Belgium/GHB-03021/2020, Vero, 96 h.
For `CSC[C@H]1O[C@@H](n2cnc3c(N4CCc5ccccc54)ncnc32)[C@H](O)[C@@H]1O`, the EC50 was > 100 µM.
Same read-out and setting: the figure for `C[C@H](NP(=O)(OC[C@H]1O[C@@H](n2ccc3c(NCc4cccc(C(F)(F)F)c4)ncnc32)[C@H](O)[C@@H]1O)Oc1ccccc1)C(=O)OCc1ccccc1` (some centres not stated) is > 100 µM; for `C[C@H](NP(=O)(OC[C@H]1O[C@@H](n2cnc3c(NCc4cccc(C(F)(F)F)c4)ncnc32)[C@H](O)[C@@H]1O)Oc1ccccc1)C(=O)OCc1ccccc1` (some centres not stated) it is > 100 µM.
The same measure, in the same setting: the figure for `CSC[C@H]1O[C@@H](n2ccc3c(NCc4cccc(Cl)c4)ncnc32)[C@H](O)[C@@H]1O` is > 100 µM.
Same read-out and setting: the figure for `CC(Nc1ncnc2c1ncn2[C@@H]1O[C@H](CO)[C@@H](O)[C@H]1O)c1ccccc1Cl` (some centres not stated) is > 100 µM; for `CSC[C@H]1O[C@@H](n2cnc3c(NCc4ccccc4Cl)ncnc32)[C@H](O)[C@@H]1O` it is > 100 µM.
Consider `CSC[C@H]1O[C@@H](n2cnc3c(NCc4cccc(S(F)(F)(F)(F)F)c4)ncnc32)[C@H](O)[C@@H]1O`, for which the EC50 was > 100 µM.
The same measure, in the same setting: the figure for `CSC[C@H]1O[C@@H](n2cnc3c(NCc4ccc(Cl)cc4)ncnc32)[C@H](O)[C@@H]1O` is > 100 µM.
On the same count and under the same terms, the same measure for `CSC[C@H]1O[C@@H](n2cnc3c(NC(C)c4ccccc4Cl)ncnc32)[C@H](O)[C@@H]1O` (some centres not stated): > 100 µM.
On the same count and under the same terms, the figure for `CSC[C@H]1O[C@@H](n2cnc3c(NCc4cccc(C(F)(F)F)c4)ncnc32)[C@H](O)[C@@H]1O` is > 100 µM; for `OC[C@H]1O[C@@H](n2cnc3c(N4CCc5ccccc54)ncnc32)[C@H](O)[C@@H]1O` it is > 100 µM.

For the next series, the system named is Zika virus. The series is described as follows: Antiviral activity against ZIKV MR766 infected in african green monkey Vero E6 cells assessed as decline in virus induced cytopathogenicity measured after 5 days by MTS based microscopic analysis. Format: functional, organism-based. The note with it: MR766, Vero C1008, 120 h. In outline:
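Vero E6 cells (10^4/well) are seeded in MEM with 2% FCS and left to adhere overnight. Cells are then infected with ZIKV MR766 (passaged in C6/36 cells) and given 2-fold serial compound dilutions. After 5 days, CPE is scored by MTS and by microscopy of fixed, stained cells. EC50 is the 50% antiviral effect.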
In general terms: Damage to the host cells serves as the signal in cytopathic effect assays.
Consider `CSC[C@H]1O[C@@H](n2cnc3c(N4CCc5ccccc54)ncnc32)[C@H](O)[C@@H]1O`, for which the EC50 was > 100 µM.
Same read-out and setting: the same measure for `CSC[C@H]1O[C@@H](n2ccc3c(NCc4cccc(Cl)c4)ncnc32)[C@H](O)[C@@H]1O`: > 100 µM; for `CC(Nc1ncnc2c1ncn2[C@@H]1O[C@H](CO)[C@@H](O)[C@H]1O)c1ccccc1Cl` (some centres not stated): > 100 µM; for `CSC[C@H]1O[C@@H](n2cnc3c(NCc4ccccc4Cl)ncnc32)[C@H](O)[C@@H]1O`: > 100 µM.
Same read-out and setting: the same measure for `CSC[C@H]1O[C@@H](n2cnc3c(NCc4cccc(S(F)(F)(F)(F)F)c4)ncnc32)[C@H](O)[C@@H]1O`: > 100 µM; for `C[C@@]1(O)[C@H](O)[C@@H](CO)O[C@H]1n1ccc2c(N)ncnc21` [BETA-2'-C-METHYL-7-DEAZA-ADENOSINE]: 20 µM; for `CSC[C@H]1O[C@@H](n2cnc3c(NCc4ccc(Cl)cc4)ncnc32)[C@H](O)[C@@H]1O`: > 100 µM.
The same measure, in the same setting: the figure for `CSC[C@H]1O[C@@H](n2cnc3c(NC(C)c4ccccc4Cl)ncnc32)[C@H](O)[C@@H]1O` (some centres not stated) is > 100 µM; for `CSC[C@H]1O[C@@H](n2cnc3c(NCc4cccc(C(F)(F)F)c4)ncnc32)[C@H](O)[C@@H]1O` it is > 100 µM.
Regarding `OC[C@H]1O[C@@H](n2cnc3c(N4CCc5ccccc54)ncnc32)[C@H](O)[C@@H]1O`, the EC50 was > 100 µM.

For the next series, the system named is Enterovirus A71. Nature of the series: Antiviral activity against human Enterovirus 71 BrCr infected in human RD cells assessed as reduction of virus induced cytopathic effect incubated for 3 days by MTS assay. Format: functional, organism-based. The settings on record: Enterovirus A, 72 h. Put shortly:
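Confluent RD cells (EMEM, 10% heat-inactivated FBS) are infected with ~100 CCID50 of EV71 BrCr and treated with a compound dilution series. After 3 days at 37 °C, 5% CO2, residual viability is measured by MTS. EC50 is the concentration giving 50% antiviral effect, from at least 2–3 independent experiments.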
On to `CSC[C@H]1O[C@@H](n2cnc3c(N4CCc5ccccc54)ncnc32)[C@H](O)[C@@H]1O`, for which the EC50 is 19 µM.
Consider `C[C@H](NP(=O)(OC[C@H]1O[C@@H](n2ccc3c(NCc4cccc(C(F)(F)F)c4)ncnc32)[C@H](O)[C@@H]1O)Oc1ccccc1)C(=O)OCc1ccccc1` (some centres not stated), for which the EC50 is 0.6 µM.
For `C[C@H](NP(=O)(OC[C@H]1O[C@@H](n2cnc3c(NCc4cccc(C(F)(F)F)c4)ncnc32)[C@H](O)[C@@H]1O)Oc1ccccc1)C(=O)OCc1ccccc1` (some centres not stated), the EC50 came out at 0.017 µM.
Consider `CSC[C@H]1O[C@@H](n2ccc3c(NCc4cccc(Cl)c4)ncnc32)[C@H](O)[C@@H]1O`, for which the 50% effective concentration (EC50) is > 75 µM.
The same measure, in the same setting: the same measure for `CC(Nc1ncnc2c1ncn2[C@@H]1O[C@H](CO)[C@@H](O)[C@H]1O)c1ccccc1Cl` (some centres not stated): > 100 µM.
Same read-out and setting: the figure for `CSC[C@H]1O[C@@H](n2cnc3c(NCc4ccccc4Cl)ncnc32)[C@H](O)[C@@H]1O` is 2.61 µM.
Same read-out and setting: the same measure for `CSC[C@H]1O[C@@H](n2cnc3c(NCc4cccc(S(F)(F)(F)(F)F)c4)ncnc32)[C@H](O)[C@@H]1O`: 1.85 µM.
Consider `CSC[C@H]1O[C@@H](n2cnc3c(NCc4ccc(Cl)cc4)ncnc32)[C@H](O)[C@@H]1O`, for which the EC50 was 8.05 µM.
As for `CSC[C@H]1O[C@@H](n2cnc3c(NC(C)c4ccccc4Cl)ncnc32)[C@H](O)[C@@H]1O` (some centres not stated), the EC50 is > 100 µM.
Take `CSC[C@H]1O[C@@H](n2cnc3c(NCc4cccc(C(F)(F)F)c4)ncnc32)[C@H](O)[C@@H]1O`: the EC50 was > 20 µM.
Still for that read-out and setting: the figure for `OC[C@H]1O[C@@H](n2cnc3c(N4CCc5ccccc54)ncnc32)[C@H](O)[C@@H]1O` is > 100 µM.

Tested on in the next series: not listed separately
The series is described as follows: Cytotoxicity against human RD cells by MTS assay.
Conditions: not given
Format: toxicity, cell-based. Put shortly: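 Treated, uninfected RD or HeLa cells are run alongside the matching enterovirus CPE assays, with viability read by MTS. CC50 is the concentration giving a 50% adverse effect on host cells.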
On to `CSC[C@H]1O[C@@H](n2cnc3c(N4CCc5ccccc54)ncnc32)[C@H](O)[C@@H]1O`, for which the CC50 is 64.9 µM.
Still for that read-out and setting: the same measure for `C[C@H](NP(=O)(OC[C@H]1O[C@@H](n2ccc3c(NCc4cccc(C(F)(F)F)c4)ncnc32)[C@H](O)[C@@H]1O)Oc1ccccc1)C(=O)OCc1ccccc1` (some centres not stated): 42.5 µM; for `C[C@H](NP(=O)(OC[C@H]1O[C@@H](n2cnc3c(NCc4cccc(C(F)(F)F)c4)ncnc32)[C@H](O)[C@@H]1O)Oc1ccccc1)C(=O)OCc1ccccc1` (some centres not stated): 9.18 µM; for `CSC[C@H]1O[C@@H](n2ccc3c(NCc4cccc(Cl)c4)ncnc32)[C@H](O)[C@@H]1O`: > 100 µM.
Still for that read-out and setting: the figure for `CC(Nc1ncnc2c1ncn2[C@@H]1O[C@H](CO)[C@@H](O)[C@H]1O)c1ccccc1Cl` (some centres not stated) is > 100 µM; for `CSC[C@H]1O[C@@H](n2cnc3c(NCc4ccccc4Cl)ncnc32)[C@H](O)[C@@H]1O` it is > 100 µM.
Turning to `CCOC(=O)/C=C/[C@H](C[C@@H]1CCNC1=O)NC(=O)[C@@H](CC(=O)[C@@H](NC(=O)c1cc(C)on1)C(C)C)Cc1ccc(F)cc1`, the CC50 is > 1 µM.
Still for that read-out and setting: the same measure for `CSC[C@H]1O[C@@H](n2cnc3c(NCc4cccc(S(F)(F)(F)(F)F)c4)ncnc32)[C@H](O)[C@@H]1O`: 23.5 µM; for `CSC[C@H]1O[C@@H](n2cnc3c(NCc4ccc(Cl)cc4)ncnc32)[C@H](O)[C@@H]1O`: > 100 µM; for `CSC[C@H]1O[C@@H](n2cnc3c(NC(C)c4ccccc4Cl)ncnc32)[C@H](O)[C@@H]1O` (some centres not stated): > 100 µM.
As for `CSC[C@H]1O[C@@H](n2cnc3c(NCc4cccc(C(F)(F)F)c4)ncnc32)[C@H](O)[C@@H]1O`, the CC50 is > 100 µM.
Same read-out and setting: the same measure for `OC[C@H]1O[C@@H](n2cnc3c(N4CCc5ccccc54)ncnc32)[C@H](O)[C@@H]1O`: > 100 µM.

Tested on in a further series: not listed separately
The series is described as follows: Cytotoxicity against african green monkey Vero E6 cells by MTS assay. In kind it is toxicity, cell-based, Vero C1008. The settings on record: chlorocebus sabaeus. Put shortly:
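Cytotoxicity is measured on treated, uninfected Vero E6 cells in parallel with the antiviral assays, using a standard MTS assay. CC50 is the concentration causing a 50% adverse effect on host cells.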
On the technique in general: Tetrazolium assays rely on reduction of a dye to a coloured formazan, in cell work by metabolically active cells.
Regarding `CSC[C@H]1O[C@@H](n2cnc3c(N4CCc5ccccc54)ncnc32)[C@H](O)[C@@H]1O`, the CC50 is > 100 µM.
The same measure, in the same setting: the figure for `C[C@H](NP(=O)(OC[C@H]1O[C@@H](n2ccc3c(NCc4cccc(C(F)(F)F)c4)ncnc32)[C@H](O)[C@@H]1O)Oc1ccccc1)C(=O)OCc1ccccc1` (some centres not stated) is > 100 µM; for `CSC[C@H]1O[C@@H](n2ccc3c(NCc4cccc(Cl)c4)ncnc32)[C@H](O)[C@@H]1O` it is > 100 µM; for `CC(Nc1ncnc2c1ncn2[C@@H]1O[C@H](CO)[C@@H](O)[C@H]1O)c1ccccc1Cl` (some centres not stated) it is > 100 µM.
`CSC[C@H]1O[C@@H](n2cnc3c(NCc4ccccc4Cl)ncnc32)[C@H](O)[C@@H]1O`: the CC50 was > 100 µM.
`CSC[C@H]1O[C@@H](n2cnc3c(NCc4cccc(S(F)(F)(F)(F)F)c4)ncnc32)[C@H](O)[C@@H]1O` had a half-maximal cytotoxic concentration (CC50) of 46.4 µM.
Still for that read-out and setting: the figure for `C[C@@]1(O)[C@H](O)[C@@H](CO)O[C@H]1n1ccc2c(N)ncnc21` [BETA-2'-C-METHYL-7-DEAZA-ADENOSINE] is > 300 µM; for `CSC[C@H]1O[C@@H](n2cnc3c(NCc4ccc(Cl)cc4)ncnc32)[C@H](O)[C@@H]1O` it is > 100 µM; for `CSC[C@H]1O[C@@H](n2cnc3c(NC(C)c4ccccc4Cl)ncnc32)[C@H](O)[C@@H]1O` (some centres not stated) it is > 100 µM.
The same measure, in the same setting: the figure for `CSC[C@H]1O[C@@H](n2cnc3c(NCc4cccc(C(F)(F)F)c4)ncnc32)[C@H](O)[C@@H]1O` is > 100 µM.
Same read-out and setting: the figure for `OC[C@H]1O[C@@H](n2cnc3c(N4CCc5ccccc54)ncnc32)[C@H](O)[C@@H]1O` is > 100 µM.

Tested on in a further series: not listed separately
Nature of the series: Selectivity index, ratio of CC50 for human RD cells to EC50 for antiviral activity against human Enterovirus 71. In kind it is toxicity. The note with it: read-out: Ratio CC50/EC50. Put shortly: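 SI is calculated as CC50 on uninfected RD cells divided by EC50 in the 3-day EV71 BrCr CPE-reduction MTS assay.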
On to `CSC[C@H]1O[C@@H](n2cnc3c(N4CCc5ccccc54)ncnc32)[C@H](O)[C@@H]1O`, for which the selectivity ratio was found to be 3.4.
The same measure, in the same setting: the figure for `C[C@H](NP(=O)(OC[C@H]1O[C@@H](n2ccc3c(NCc4cccc(C(F)(F)F)c4)ncnc32)[C@H](O)[C@@H]1O)Oc1ccccc1)C(=O)OCc1ccccc1` (some centres not stated) is 70.8; for `C[C@H](NP(=O)(OC[C@H]1O[C@@H](n2cnc3c(NCc4cccc(C(F)(F)F)c4)ncnc32)[C@H](O)[C@@H]1O)Oc1ccccc1)C(=O)OCc1ccccc1` (some centres not stated) it is 542.
Same read-out and setting: the same measure for `CSC[C@H]1O[C@@H](n2cnc3c(NCc4ccccc4Cl)ncnc32)[C@H](O)[C@@H]1O`: > 38.3.
On the same count and under the same terms, the figure for `CCOC(=O)/C=C/[C@H](C[C@@H]1CCNC1=O)NC(=O)[C@@H](CC(=O)[C@@H](NC(=O)c1cc(C)on1)C(C)C)Cc1ccc(F)cc1` is > 111; for `CSC[C@H]1O[C@@H](n2cnc3c(NCc4cccc(S(F)(F)(F)(F)F)c4)ncnc32)[C@H](O)[C@@H]1O` it is 12.7.
On to `CSC[C@H]1O[C@@H](n2cnc3c(NCc4ccc(Cl)cc4)ncnc32)[C@H](O)[C@@H]1O`, for which the selectivity ratio is > 12.1.
